Measured values taken from ChEMBL document CHEMBL3596098, “Insights into the interaction of negative allosteric modulators with the metabotropic glutamate receptor 5: discovery and computational modeling of a new series of ligands with nanomolar affinity” (Bioorg Med Chem, 2015).

Experiments:
[1] = target: Metabotropic glutamate receptor 5 (Rattus norvegicus, UniProt P31424); experiment: Displacement of [3H]MPEP from mGluR5 receptor in Sprague-Dawley rat forebrain membrane after 60 mins by liquid scintillation spectrometry
[2] = target: T1, Metabotropic glutamate receptor 5 (Homo sapiens, UniProt P41594); experiment: Displacement of [3H]MPEP from human cloned mGluR5 receptor expressed in CHO-T-Rex cells after 60 mins by liquid scintillation spectrometry; format: cell-based
Target sequence in this assay (P41594 whole entry): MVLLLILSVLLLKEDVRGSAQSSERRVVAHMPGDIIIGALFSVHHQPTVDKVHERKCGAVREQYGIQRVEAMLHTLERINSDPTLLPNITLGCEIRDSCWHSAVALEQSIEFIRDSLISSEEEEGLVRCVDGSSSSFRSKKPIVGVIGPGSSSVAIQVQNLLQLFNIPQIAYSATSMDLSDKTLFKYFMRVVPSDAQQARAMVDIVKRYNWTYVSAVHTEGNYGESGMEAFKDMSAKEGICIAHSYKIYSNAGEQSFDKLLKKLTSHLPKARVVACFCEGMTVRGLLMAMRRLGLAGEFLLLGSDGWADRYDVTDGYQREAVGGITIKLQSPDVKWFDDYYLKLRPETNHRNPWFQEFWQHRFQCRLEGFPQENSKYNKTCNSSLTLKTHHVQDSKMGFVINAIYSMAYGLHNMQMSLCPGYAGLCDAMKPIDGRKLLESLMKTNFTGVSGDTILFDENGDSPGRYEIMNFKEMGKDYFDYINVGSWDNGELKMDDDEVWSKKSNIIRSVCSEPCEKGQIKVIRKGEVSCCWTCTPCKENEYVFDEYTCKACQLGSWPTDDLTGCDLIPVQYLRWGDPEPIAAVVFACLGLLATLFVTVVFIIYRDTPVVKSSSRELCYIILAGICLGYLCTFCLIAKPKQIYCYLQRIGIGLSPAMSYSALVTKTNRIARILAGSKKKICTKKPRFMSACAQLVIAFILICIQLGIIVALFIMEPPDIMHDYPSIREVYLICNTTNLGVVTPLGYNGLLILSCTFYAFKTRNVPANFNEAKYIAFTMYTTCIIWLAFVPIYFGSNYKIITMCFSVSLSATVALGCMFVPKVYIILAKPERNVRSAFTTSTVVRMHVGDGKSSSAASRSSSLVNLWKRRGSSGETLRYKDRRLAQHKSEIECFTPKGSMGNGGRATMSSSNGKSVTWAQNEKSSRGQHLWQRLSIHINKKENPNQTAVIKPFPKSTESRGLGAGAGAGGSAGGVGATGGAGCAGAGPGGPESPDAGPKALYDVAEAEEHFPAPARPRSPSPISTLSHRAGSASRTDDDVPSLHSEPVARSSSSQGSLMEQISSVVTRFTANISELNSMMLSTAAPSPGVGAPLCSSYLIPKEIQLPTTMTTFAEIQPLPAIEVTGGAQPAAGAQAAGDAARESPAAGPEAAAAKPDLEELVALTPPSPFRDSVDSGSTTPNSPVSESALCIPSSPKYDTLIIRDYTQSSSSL

[3] = target: T1, Metabotropic glutamate receptor 5; experiment: Negative allosteric modulatory activity at human cloned mGluR5 receptor expressed in CHO-T-Rex cells assessed as inhibiton of quisqualate-induced calcium mobilization treated 10 mins prior to agonist application by fluorescence analysis; format: functional, cell-based
How it was run: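 CHO T-REx cells expressing human mGlu5, induced 18 h with 3 ng/mL tetracycline and seeded at 80,000 cells/well. Loaded 1 h at 37 °C with 2 µM Fluo-4/AM in HBSS with 20 mM HEPES and 2.5 mM probenecid, then washed. Compound (0.5% DMSO final) added 10 min before quisqualate at its daily EC80. Peak minus basal fluorescence read every 1.5 s for 60 s.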
Target sequence in this assay (P41594 whole entry): as above

[4] = target: T2, Metabotropic glutamate receptor 1 (Rattus norvegicus, UniProt P23385); experiment: Displacement of [3H]R214127 from rat cloned mGluR1 receptor expressed in CHO-T-Rex cells after 30 mins by liquid scintillation spectrometry; format: cell-based
How it was run: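 CHO T-REx cells stably expressing rat mGlu1, derepressed by 1 µg/mL tetracycline for 18 h. Nonspecific binding with 1 µM R214127. Filtration, scintillation counting. Ki by Cheng-Prusoff.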

[5] = target: T2, Metabotropic glutamate receptor 1; experiment: Negative allosteric modulatory activity at rat cloned mGluR1 receptor expressed in CHO-T-Rex cells assessed as inhibiton of quisqualate-induced calcium mobilization treated 10 mins prior to agonist application by fluorescence analysis; format: functional, cell-based
How it was run: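 CHO T-REx cells expressing rat mGlu1, induced 18 h with 10 ng/mL tetracycline and seeded at 80,000 cells/well. Loaded with 2 µM Fluo-4/AM (1 h, 37 °C, HBSS/HEPES/probenecid), then washed. Compound (0.5% DMSO final) given 10 min before quisqualate at its daily EC80. Peak minus basal fluorescence recorded over 60 s. Three independent experiments.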

[6] = target: T1, Metabotropic glutamate receptor 5; experiment: Non-competitive antagonist activity at human cloned mGluR5 receptor expressed in CHO-T-Rex cells assessed as inhibiton of quisqualate-induced calcium mobilization at 0.3 nM treated 10 mins prior to agonist application by fluorescence analysis; format: functional, cell-based
Target sequence in this assay (P41594 21-1212 limits assumed): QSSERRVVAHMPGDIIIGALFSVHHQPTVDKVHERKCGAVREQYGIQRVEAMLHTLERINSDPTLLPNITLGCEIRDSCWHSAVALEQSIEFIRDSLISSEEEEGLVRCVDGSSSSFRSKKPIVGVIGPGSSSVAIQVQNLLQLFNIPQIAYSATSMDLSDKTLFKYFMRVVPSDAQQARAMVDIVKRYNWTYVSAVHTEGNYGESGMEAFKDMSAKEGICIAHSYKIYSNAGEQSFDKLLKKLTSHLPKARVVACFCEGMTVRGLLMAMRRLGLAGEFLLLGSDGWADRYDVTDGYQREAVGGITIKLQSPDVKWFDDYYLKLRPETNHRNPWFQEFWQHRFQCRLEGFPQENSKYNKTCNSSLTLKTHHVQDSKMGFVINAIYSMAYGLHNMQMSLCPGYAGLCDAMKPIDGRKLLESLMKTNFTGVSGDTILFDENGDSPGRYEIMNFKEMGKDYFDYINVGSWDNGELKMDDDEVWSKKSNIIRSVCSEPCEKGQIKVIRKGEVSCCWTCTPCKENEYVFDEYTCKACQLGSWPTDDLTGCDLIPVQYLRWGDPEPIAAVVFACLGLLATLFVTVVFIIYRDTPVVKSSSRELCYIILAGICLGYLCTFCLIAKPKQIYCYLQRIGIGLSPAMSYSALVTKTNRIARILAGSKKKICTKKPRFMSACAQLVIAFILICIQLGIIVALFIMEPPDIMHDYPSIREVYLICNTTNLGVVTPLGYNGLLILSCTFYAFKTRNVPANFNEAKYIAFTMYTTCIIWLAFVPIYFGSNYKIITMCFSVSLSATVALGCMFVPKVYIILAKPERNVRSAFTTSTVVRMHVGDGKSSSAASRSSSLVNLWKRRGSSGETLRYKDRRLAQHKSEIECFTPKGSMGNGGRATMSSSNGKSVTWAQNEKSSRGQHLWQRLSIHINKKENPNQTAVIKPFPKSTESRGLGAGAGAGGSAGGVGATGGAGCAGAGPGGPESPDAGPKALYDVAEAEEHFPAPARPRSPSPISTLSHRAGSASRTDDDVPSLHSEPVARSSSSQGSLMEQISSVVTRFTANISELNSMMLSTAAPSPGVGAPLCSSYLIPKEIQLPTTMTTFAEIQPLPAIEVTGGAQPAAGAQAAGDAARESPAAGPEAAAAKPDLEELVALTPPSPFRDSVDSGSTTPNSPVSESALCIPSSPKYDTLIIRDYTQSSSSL

Metabotropic glutamate receptor 5 (Rattus norvegicus, UniProt P31424), sequence (P31424 whole entry): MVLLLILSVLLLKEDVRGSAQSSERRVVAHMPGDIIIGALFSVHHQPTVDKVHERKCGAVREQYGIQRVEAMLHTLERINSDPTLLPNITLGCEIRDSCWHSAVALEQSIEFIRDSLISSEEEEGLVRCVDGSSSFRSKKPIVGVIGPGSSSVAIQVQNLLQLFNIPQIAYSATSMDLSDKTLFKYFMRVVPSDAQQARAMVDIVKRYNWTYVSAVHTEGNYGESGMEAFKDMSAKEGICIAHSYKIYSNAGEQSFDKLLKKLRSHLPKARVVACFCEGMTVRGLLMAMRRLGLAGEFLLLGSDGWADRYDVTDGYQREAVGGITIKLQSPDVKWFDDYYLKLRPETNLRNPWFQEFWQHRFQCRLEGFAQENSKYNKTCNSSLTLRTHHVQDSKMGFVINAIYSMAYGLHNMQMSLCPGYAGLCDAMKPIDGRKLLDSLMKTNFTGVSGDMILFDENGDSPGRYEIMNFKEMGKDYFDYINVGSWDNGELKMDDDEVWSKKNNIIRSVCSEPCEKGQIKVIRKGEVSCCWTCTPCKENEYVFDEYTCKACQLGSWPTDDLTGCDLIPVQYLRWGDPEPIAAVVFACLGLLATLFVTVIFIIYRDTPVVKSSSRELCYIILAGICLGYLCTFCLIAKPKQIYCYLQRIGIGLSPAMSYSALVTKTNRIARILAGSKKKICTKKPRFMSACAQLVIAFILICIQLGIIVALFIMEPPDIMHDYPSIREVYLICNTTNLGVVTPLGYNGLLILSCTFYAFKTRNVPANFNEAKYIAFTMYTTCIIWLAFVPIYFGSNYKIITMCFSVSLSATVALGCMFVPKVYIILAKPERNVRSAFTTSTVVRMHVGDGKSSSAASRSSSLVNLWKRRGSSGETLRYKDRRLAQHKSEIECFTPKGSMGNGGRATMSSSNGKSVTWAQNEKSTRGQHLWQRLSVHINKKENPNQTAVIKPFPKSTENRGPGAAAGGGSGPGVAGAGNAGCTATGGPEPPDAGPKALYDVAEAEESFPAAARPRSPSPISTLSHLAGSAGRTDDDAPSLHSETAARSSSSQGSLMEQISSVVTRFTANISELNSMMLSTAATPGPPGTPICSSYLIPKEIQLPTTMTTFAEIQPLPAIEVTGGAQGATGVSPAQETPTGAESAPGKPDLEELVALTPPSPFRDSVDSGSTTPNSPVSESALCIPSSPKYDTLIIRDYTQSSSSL
T2 sequence (P23385 whole entry): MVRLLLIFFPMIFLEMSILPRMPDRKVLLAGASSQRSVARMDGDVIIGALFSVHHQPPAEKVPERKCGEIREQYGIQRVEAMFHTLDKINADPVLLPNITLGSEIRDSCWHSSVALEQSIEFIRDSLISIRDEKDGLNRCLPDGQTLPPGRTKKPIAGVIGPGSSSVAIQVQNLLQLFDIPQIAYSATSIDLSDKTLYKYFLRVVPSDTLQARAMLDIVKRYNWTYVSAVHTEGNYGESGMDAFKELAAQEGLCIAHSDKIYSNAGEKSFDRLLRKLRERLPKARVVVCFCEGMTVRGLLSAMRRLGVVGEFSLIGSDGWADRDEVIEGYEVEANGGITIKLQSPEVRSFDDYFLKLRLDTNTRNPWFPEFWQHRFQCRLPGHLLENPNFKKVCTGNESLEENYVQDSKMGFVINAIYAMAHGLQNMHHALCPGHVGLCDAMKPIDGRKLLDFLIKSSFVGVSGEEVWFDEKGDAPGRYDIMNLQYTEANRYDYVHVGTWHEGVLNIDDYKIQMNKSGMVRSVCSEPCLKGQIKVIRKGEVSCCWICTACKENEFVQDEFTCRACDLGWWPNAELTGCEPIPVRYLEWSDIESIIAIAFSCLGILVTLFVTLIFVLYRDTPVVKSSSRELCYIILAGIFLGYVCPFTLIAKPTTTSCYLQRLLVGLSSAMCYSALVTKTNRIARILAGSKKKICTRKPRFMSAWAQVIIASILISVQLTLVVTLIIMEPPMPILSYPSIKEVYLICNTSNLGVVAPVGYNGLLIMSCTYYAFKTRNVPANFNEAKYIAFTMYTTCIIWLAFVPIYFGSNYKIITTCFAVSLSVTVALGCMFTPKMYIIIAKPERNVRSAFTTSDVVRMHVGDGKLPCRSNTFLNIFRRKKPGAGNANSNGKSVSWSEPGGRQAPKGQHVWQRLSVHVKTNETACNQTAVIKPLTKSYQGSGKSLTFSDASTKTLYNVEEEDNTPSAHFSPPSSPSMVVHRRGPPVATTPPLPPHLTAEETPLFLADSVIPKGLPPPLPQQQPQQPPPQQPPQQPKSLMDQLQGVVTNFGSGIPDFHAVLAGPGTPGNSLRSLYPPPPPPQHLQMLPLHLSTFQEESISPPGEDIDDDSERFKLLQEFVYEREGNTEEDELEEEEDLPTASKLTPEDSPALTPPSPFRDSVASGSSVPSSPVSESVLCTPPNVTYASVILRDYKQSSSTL

Row | SMILES | Ki [1] | Ki [2] | IC50 [3] | Ki [4] | IC50 [5] | inhibition [6]
1 | O=C(C#Cc1ccccc1)N1CCN(c2ncccc2[N+](=O)[O-])CC1 | 0.6 nM | 0.5 nM | 0.9 nM | 96.8 nM | 271 nM | –
2 | O=[N+]([O-])c1cccnc1N1CCC(=CC#Cc2cccc(Cl)c2)CC1 | 0.4 nM | 0.5 nM | 3.8 nM | 18.6 nM | 1340 nM | –
3 | O=[N+]([O-])c1cccnc1N1CCN(CC#Cc2ccccc2)CC1 | 117 nM | 60.7 nM | – | > 1000 nM | – | –
4 | Cc1cccc(C#CC=C2CCN(c3ncccc3[N+](=O)[O-])CC2)c1 | 0.4 nM | 0.3 nM | 1.8 nM | 18.6 nM | 543 nM | –
5 | CN1CC(=O)N=C1NC(=O)Nc1cccc(Cl)c1 [FENOBAM ANHYDROUS] | 313 nM | 162 nM | 36.3 nM | – | – | –
6 | O=C(c1cnc2ccccc2n1)N1CCN(c2ncccc2[N+](=O)[O-])CC1 | > 1000 nM | > 10000 nM | – | – | – | –
7 | O=[N+]([O-])c1cccnc1N1CCC(=CC#Cc2ccccc2)CC1 | 0.6 nM | 0.4 nM | 2.8 nM | 4.8 nM | 39.3 nM | –
8 | C=Cc1ccc([N+](=O)[O-])c(N2CCN(C(=O)C#Cc3ccccc3)CC2)n1 | 1.3 nM | – | 42 nM | 54.2 nM | – | –
9 | CC1(C)CN(c2ccc(C#CC=C3CCN(c4ncccc4[N+](=O)[O-])CC3)cc2)C1=O | – | > 1000 nM | – | – | – | –
10 | O=C(c1ccc(-c2ccccc2)cc1)N1CCN(c2ncccc2[N+](=O)[O-])CC1 | > 1000 nM | > 10000 nM | – | – | – | –
11 | Cc1ccc([N+](=O)[O-])c(N2CCC(=CC#Cc3ccc(C#N)cn3)CC2)n1 | 0.4 nM | 0.3 nM | 1.3 nM | 190 nM | – | –
12 | N#Cc1cc(Cl)cc(C#CC=C2CCN(c3ncccc3[N+](=O)[O-])CC2)c1 | – | 283 nM | – | > 1000 nM | – | –
13 | Cc1cccc(C#C/C=C2/CCCN(c3nc(C)ccc3[N+](=O)[O-])C2)n1 | – | 264 nM | – | > 1000 nM | – | –
14 | Cc1ccc([N+](=O)[O-])c(N2CCN(C(=O)c3cccc(-c4ccccc4)c3)CC2)n1 | > 10000 nM | > 10000 nM | – | – | – | –
15 | O=C(c1ccccc1-c1ccccc1)N1CCN(c2ncccc2[N+](=O)[O-])CC1 | > 10000 nM | > 10000 nM | – | – | – | –
16 | Cc1cccc(C#CC=C2CCN(c3ncccc3[N+](=O)[O-])CC2)n1 | 0.03 nM | 0.5 nM | 0.8 nM | 184 nM | 448 nM | 50%
17 | O=[N+]([O-])c1cccnc1N1CCC(=CC#Cc2ccccn2)CC1 | 0.1 nM | 0.3 nM | 0.4 nM | 39.1 nM | 207 nM | –

The remaining lines, values ahead:

Row | Ki [1] | Ki [2] | IC50 [3] | Ki [4] | IC50 [5] | inhibition [6] | SMILES
18 | 0.2 nM | 0.3 nM | 10.4 nM | 70.7 nM | 551 nM | – | Cc1cccc(C#CC=C2CCN(c3ccccc3[N+](=O)[O-])CC2)n1
19 | – | – | – | > 10000 nM | – | – | Cc1nc(C#Cc2cccnc2)cs1
20 | – | – | – | > 10000 nM | – | – | Cc1cccc(C#Cc2ccccc2)n1
21 | – | – | – | > 10000 nM | – | – | Cc1nc(C#Cc2ccc(-c3cccnc3)nc2)cs1
22 | 1.8 nM | 0.4 nM | – | 69.3 nM | – | – | O=C(C#Cc1ccccc1)N1CCN(c2ccccc2[N+](=O)[O-])CC1
23 | 2.9 nM | 0.5 nM | 9.7 nM | 443 nM | – | – | Cc1cccc(C#CC=C2CCN(c3ncc(-c4ccccc4)cc3C#N)CC2)n1
24 | 92 nM | 29.2 nM | 55 nM | – | – | – | Cc1cccc(C#CC=C2CCN(c3ccccc3)CC2)n1
